Source: ChEMBL document CHEMBL3865784 (Eur J Med Chem, 2016)

What was measured:
[1] = Cytotoxicity against human HCT116 cells expressing NQO1 assessed as reduction in cell viability after 72 hrs by MTT assay; format: functional, cell-based; details: HCT-116, 72 h
Summary of the method: (§1)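 Cancer lines from NCI, grown in RPMI 1640 with 10% FBS, 2 mM L-glutamine, penicillin/streptomycin, 37 °C, 5% CO2; seeded 0.1 × 10^6 cells/well (HL-60) or 0.7 × 10^5 cells/well (solid tumours). Compounds in DMSO, final 0.1% v/v; DMSO vehicle as negative control.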

[2] = Cytotoxicity against NQO1-deficient chinese hamster V79 cells assessed as reduction in cell viability after 72 hrs by MTT assay; format: toxicity, cell-based, Cricetulus griseus; details: Chinese hamster, NQO1-deficient V79 cells
[3] = Cytotoxicity against NQO1-deficient mouse L929 cells assessed as reduction in cell viability after 72 hrs by MTT assay; format: toxicity, cell-based; details: mouse, NQO1-deficient L929 cells
[4] = Cytotoxicity against NQO1-deficient human PBMC assessed as reduction in cell viability after 72 hrs by MTT assay; format: toxicity, cell-based; details: human
[5] = Cytotoxicity against human MDA-MB-435 cells overexpressing NQO1 assessed as reduction in cell viability after 72 hrs by MTT assay; format: functional, cell-based; details: MDA-MB-435, 72 h; summary of the method: as §1
[6] = Cytotoxicity against human OVCAR8 cells overexpressing NQO1 assessed as reduction in cell viability after 72 hrs by MTT assay; format: functional, cell-based; details: OVCAR-8, 72 h; summary of the method: as §1

COc1cccc2c1C(=O)c1c(O)c3c(c(O)c1C2=O)C[C@@](O)(C(=O)CO)C[C@@H]3O[C@H]1C[C@H](N)[C@H](O)[C@H](C)O1 [DOXORUBICIN]
IC50 [1]: 150 nM | IC50 at 72 h [2]: 280 nM | IC50 at 72 h [3]: 230 nM | IC50 at 72 h [4]: 550 nM | IC50 [5]: 960 nM | IC50 [6]: 410 nM
